According to ChEMBL document CHEMBL4270664 (J Med Chem, 2018):

Legend:
[1] = AUClast in mouse at 3 mg/kg, iv; format: ADME, organism-based; parameters: dose 3 mg/kg, time 0 - last, route intravenous; conditions: in vivo
How it was run: (§1)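 Mice were dosed at 3 mg/kg intravenously, with plasma sampled at 6 time points and n = 2 mice per time point.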

[2] = Cmax in mouse at 3 mg/kg, iv; format: ADME, organism-based; parameters: dose 3 mg/kg, route intravenous; conditions: in vivo; how it was run: as §1
[3] = Half life in mouse at 3 mg/kg, iv; format: ADME, organism-based; conditions: in vivo; how it was run: as §1
[4] = Clearance in mouse at 3 mg/kg, iv; format: ADME, organism-based; conditions: in vivo; how it was run: as §1
[5] = target: T1, NUAK family SNF1-like kinase 1 (Homo sapiens, UniProt O60285); assay: Inhibition of N-terminal GST-tagged full length human NuaK1 (1 to 661 end residues) expressed in baculovirus expression system using fluorecence-labeled substrate by MCE assay
T1 sequence (O60285 whole entry): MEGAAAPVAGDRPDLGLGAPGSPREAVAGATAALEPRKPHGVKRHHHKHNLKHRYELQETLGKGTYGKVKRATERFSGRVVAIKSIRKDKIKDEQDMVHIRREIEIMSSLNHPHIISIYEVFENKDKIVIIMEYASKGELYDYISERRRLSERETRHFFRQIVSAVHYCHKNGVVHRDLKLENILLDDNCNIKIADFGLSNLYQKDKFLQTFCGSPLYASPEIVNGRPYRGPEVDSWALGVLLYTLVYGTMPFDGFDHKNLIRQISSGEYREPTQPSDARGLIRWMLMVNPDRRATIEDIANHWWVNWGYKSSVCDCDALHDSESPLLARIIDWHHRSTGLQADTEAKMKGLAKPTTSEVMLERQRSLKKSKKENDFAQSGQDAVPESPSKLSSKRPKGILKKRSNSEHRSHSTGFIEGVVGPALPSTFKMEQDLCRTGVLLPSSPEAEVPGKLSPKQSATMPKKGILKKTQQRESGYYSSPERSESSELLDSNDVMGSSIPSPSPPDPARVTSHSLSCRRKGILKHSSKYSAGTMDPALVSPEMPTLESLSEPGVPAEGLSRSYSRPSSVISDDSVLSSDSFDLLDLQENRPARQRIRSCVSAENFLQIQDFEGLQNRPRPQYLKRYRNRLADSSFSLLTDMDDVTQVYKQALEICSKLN

[6] = organism: Mus musculus; assay: animal or person; conditions: Mus musculus, 697, ip, 10 min, read-out: INH
[7] = Tmax in NSG mouse xenografted with human 697 cells at 30 mg/kg, ip administered as single dose; format: ADME, organism-based; conditions: in vivo
[8] = target: Serine/threonine-protein kinase SIK2 (Homo sapiens, UniProt Q9H0K1); assay: Inhibition of N-terminal GST-tagged full length human QIK (1 to 926 end residues) expressed in baculovirus expression system using fluorecence-labeled substrate by MCE assay
[9] = Oral bioavailability in mouse at 3 mg/kg; format: ADME, organism-based; conditions: in vivo
How it was run: (§2)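 Mice were dosed at 3 mg/kg by oral or intraperitoneal route in an extended PK study. Oral bioavailability was derived against the iv route.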

[10] = target: High affinity nerve growth factor receptor (Homo sapiens, UniProt P04629); assay: Inhibition of N-terminal GST-tagged human TRKA cytoplasmic domain (436 to 790 end residues) expressed in baculovirus expression system using fluorecence-labeled substrate by MCE assay
[11] = Half life in NSG mouse xenografted with human 697 cells at 30 mg/kg, ip administered as single dose; format: ADME, organism-based; conditions: in vivo
[12] = target: Mast/stem cell growth factor receptor Kit (Homo sapiens, UniProt P10721); assay: Inhibition of N-terminal GST-tagged human KIT cytoplasmic domain (544 to 976 end residues) expressed in baculovirus expression system using fluorecence-labeled substrate by MCE assay
[13] = Cmax in mouse at 3 mg/kg, ip; format: ADME, organism-based; parameters: dose 3 mg/kg, route intraperitoneal; conditions: in vivo; how it was run: as §2
[14] = target: STE20-like serine/threonine-protein kinase (Homo sapiens, UniProt Q9H2G2); assay: Inhibition of N-terminal GST-tagged full length human SLK (1 to 1152 end residues) expressed in baculovirus expression system using fluorecence-labeled substrate by MCE assay
[15] = Cmax in mouse at 3 mg/kg, po; format: ADME, organism-based; parameters: dose 3 mg/kg, route oral; conditions: in vivo; how it was run: as §2
[16] = target: NT-3 growth factor receptor (Homo sapiens, UniProt Q16288); assay: Inhibition of N-terminal GST-tagged human TRKC cytoplasmic domain (456 to 825 end residues) expressed in baculovirus expression system using fluorecence-labeled substrate by MCE assay
[17] = Half life in mouse at 3 mg/kg, ip; format: ADME, organism-based; conditions: in vivo; how it was run: as §2
[18] = target: T2, Tyrosine-protein kinase Mer (Homo sapiens) (UniProt Q12866); conditions: 100 nM
T2 sequence (whole entry): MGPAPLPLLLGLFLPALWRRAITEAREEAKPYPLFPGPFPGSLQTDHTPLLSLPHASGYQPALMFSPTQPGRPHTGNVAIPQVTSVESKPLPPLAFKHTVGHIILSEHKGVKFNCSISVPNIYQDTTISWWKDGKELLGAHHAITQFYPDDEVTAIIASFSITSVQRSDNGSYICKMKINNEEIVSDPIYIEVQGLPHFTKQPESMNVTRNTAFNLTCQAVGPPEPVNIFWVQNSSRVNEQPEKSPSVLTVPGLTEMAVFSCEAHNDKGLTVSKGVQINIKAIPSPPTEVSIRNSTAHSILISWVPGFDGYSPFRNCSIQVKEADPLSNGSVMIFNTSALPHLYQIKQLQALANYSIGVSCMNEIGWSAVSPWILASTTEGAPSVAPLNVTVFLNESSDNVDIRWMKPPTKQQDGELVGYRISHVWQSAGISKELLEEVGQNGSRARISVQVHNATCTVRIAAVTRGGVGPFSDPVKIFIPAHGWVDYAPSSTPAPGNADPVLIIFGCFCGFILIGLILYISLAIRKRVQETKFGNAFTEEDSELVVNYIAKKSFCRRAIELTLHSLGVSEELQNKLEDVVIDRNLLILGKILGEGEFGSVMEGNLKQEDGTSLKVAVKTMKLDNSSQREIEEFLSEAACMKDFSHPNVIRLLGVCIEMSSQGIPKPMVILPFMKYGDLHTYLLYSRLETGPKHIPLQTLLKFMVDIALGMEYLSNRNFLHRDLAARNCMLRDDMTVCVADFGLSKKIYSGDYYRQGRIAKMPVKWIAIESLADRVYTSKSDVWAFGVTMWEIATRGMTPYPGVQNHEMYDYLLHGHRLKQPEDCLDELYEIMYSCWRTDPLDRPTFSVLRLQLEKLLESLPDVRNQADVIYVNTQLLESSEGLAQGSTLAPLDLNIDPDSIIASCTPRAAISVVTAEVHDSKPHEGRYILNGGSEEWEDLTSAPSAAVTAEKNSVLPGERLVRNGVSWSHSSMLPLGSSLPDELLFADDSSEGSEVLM

Sequence of NT-3 growth factor receptor (Q16288 whole entry, the tested form may be a part): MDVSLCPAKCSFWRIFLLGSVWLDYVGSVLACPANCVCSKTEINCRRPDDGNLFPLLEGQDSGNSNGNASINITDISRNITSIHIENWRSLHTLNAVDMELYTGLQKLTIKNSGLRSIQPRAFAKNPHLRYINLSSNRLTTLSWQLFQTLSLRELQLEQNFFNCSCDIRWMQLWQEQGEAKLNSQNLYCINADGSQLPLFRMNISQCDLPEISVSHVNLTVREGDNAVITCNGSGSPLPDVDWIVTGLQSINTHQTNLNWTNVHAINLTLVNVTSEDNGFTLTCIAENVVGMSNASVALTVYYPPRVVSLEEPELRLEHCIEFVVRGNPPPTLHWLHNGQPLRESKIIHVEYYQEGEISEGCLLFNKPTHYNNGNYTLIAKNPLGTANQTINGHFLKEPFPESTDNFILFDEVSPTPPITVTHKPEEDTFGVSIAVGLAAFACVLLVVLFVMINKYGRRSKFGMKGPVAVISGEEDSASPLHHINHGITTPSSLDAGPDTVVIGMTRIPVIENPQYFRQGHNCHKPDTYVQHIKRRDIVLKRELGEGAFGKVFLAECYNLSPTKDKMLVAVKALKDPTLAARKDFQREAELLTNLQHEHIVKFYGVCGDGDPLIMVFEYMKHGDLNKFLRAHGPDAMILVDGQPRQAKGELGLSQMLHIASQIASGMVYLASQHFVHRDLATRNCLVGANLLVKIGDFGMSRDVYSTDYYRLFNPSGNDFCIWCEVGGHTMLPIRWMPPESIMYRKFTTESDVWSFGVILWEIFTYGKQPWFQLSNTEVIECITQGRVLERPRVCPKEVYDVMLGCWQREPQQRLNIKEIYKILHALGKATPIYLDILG
Sequence of Serine/threonine-protein kinase SIK2 (Q9H0K1 whole entry): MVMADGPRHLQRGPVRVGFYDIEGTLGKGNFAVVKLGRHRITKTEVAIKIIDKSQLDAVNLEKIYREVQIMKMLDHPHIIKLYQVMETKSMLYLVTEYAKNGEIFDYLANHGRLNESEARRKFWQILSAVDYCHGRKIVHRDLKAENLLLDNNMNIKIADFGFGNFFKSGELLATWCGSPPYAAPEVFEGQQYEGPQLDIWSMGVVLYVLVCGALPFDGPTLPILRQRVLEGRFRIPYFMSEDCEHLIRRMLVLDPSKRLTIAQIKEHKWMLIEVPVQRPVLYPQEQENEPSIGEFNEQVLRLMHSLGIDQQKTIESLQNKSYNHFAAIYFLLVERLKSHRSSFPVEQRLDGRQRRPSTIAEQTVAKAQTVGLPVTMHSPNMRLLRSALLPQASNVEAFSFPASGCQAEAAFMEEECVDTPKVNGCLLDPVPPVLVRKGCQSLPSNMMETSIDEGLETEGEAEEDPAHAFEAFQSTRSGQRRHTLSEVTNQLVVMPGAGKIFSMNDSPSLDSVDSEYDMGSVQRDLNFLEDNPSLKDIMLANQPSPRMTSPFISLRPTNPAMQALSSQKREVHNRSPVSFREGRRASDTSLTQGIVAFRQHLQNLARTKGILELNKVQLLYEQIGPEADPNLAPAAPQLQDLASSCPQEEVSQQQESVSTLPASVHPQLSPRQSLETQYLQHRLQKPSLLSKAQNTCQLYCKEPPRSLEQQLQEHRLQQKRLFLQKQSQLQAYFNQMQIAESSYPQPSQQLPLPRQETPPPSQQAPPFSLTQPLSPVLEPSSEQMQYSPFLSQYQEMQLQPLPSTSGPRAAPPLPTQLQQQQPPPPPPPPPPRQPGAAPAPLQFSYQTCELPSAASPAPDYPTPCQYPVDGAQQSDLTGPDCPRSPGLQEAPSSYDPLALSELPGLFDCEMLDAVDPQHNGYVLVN
Sequence of Mast/stem cell growth factor receptor Kit (P10721 whole entry, the tested form may be a part): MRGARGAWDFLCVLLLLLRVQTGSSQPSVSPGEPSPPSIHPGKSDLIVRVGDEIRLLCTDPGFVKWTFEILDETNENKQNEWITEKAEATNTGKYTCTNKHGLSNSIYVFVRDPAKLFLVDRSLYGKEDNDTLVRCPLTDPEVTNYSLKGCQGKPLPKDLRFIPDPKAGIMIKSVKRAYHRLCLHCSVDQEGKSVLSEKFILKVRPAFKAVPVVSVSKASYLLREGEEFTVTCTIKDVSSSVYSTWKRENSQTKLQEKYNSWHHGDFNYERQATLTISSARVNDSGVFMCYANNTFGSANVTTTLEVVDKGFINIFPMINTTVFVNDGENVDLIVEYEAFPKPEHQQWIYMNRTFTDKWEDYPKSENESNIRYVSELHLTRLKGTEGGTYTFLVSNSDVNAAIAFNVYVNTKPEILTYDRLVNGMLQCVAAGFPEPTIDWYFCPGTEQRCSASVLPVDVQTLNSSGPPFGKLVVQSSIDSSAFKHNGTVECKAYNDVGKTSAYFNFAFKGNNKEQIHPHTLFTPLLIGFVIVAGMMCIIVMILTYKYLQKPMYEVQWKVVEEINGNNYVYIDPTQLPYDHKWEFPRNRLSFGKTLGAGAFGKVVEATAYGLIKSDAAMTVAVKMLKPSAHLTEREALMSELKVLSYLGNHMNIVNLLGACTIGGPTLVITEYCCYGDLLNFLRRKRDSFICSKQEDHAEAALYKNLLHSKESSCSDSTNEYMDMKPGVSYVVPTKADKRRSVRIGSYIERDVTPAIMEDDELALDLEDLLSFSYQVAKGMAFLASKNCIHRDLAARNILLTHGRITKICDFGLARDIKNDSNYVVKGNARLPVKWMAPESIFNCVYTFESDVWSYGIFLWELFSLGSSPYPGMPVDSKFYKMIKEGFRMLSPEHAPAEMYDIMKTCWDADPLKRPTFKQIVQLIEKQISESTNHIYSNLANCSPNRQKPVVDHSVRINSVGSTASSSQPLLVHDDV
Sequence of STE20-like serine/threonine-protein kinase (Q9H2G2 whole entry): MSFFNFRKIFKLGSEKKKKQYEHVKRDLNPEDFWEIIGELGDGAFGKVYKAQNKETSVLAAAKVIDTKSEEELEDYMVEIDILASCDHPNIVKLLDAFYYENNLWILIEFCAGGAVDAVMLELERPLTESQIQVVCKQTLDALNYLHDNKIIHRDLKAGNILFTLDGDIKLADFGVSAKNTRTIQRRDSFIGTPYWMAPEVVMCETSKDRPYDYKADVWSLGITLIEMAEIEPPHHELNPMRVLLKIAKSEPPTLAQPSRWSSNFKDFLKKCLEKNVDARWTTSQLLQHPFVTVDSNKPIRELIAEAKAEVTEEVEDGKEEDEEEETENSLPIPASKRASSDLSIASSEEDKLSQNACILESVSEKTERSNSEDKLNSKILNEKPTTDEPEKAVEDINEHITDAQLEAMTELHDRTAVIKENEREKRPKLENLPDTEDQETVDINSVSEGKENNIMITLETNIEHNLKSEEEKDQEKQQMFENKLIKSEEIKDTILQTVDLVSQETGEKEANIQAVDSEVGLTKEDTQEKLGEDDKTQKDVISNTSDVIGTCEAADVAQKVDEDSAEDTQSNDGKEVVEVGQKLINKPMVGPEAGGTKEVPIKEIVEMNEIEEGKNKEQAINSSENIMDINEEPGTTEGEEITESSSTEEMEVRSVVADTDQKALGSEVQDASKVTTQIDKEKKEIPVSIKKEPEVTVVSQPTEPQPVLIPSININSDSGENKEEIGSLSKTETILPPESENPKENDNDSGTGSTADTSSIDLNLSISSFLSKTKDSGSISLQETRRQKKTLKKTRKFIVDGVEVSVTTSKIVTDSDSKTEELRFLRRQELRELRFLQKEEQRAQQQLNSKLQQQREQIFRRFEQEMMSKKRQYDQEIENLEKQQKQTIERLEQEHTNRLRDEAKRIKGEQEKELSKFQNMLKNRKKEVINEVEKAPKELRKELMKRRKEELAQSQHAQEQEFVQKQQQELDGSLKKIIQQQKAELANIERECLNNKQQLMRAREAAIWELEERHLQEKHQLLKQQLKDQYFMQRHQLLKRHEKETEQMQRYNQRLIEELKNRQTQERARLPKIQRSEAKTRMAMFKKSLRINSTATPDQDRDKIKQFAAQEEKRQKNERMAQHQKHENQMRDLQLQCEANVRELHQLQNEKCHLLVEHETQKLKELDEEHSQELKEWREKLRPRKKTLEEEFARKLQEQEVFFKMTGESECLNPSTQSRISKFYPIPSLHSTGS
Sequence of High affinity nerve growth factor receptor (P04629 whole entry, the tested form may be a part): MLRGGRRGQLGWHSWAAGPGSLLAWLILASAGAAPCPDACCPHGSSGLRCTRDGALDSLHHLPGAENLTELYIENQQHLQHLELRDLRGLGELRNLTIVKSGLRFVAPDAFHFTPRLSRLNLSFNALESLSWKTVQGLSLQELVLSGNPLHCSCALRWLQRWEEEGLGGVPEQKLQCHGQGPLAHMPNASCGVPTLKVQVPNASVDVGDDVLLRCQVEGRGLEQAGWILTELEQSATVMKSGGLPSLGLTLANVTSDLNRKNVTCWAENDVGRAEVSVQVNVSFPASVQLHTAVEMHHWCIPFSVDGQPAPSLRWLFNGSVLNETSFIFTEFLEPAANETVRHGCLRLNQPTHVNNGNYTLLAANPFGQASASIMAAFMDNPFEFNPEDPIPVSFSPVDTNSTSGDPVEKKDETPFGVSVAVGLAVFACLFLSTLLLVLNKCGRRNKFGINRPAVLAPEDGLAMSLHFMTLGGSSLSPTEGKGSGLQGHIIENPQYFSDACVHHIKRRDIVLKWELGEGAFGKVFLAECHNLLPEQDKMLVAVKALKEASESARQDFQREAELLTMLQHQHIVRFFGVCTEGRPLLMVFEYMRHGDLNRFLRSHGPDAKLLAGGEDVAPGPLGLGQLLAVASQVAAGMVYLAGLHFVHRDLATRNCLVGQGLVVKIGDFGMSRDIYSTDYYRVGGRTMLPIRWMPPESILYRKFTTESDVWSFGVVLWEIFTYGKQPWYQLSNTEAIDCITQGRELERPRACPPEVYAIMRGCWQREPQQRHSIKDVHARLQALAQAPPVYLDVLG

AUC(0-t) [1] | Cmax [2] | half-life [3] | clearance [4] | SMILES | also measured
2.7 µM·h | 5.2 µM | 3 h | 29 mL/min/kg | CCC[C@H](C)Nc1ncc2c(-c3ccc(CN4CCCN(C)CC4)cc3)cn([C@H]3CC[C@H](O)CC3)c2n1 | IC50 [5]: > 100 nM; inhibition at 30 mg/kg [6]: 75%; Tmax [7]: 5 min; IC50 [8]: > 100 nM; bioavailability [9]: 15%; IC50 [10]: 3.6 nM; half-life [11]: 3 h; IC50 [12]: > 100 nM; Cmax [13]: 0.6 µM; IC50 [14]: 47 nM; Cmax [15]: 0.061 µM; IC50 [16]: 8.4 nM; half-life [17]: 1.43 h
1.2 µM·h | 1.7 µM | 3.65 h | 54 mL/min/kg | CCC[C@H](C)Nc1ncc2c(-c3ccc(CNCCN(CC)CC)cc3)cn([C@H]3CC[C@H](O)CC3)c2n1 | –
2.8 µM·h | 13.8 µM | 2.1 h | 32 mL/min/kg | CCC[C@H](C)Nc1ncc2c(-c3cnn(C4CCNCC4)c3)cn([C@H]3CC[C@H](O)CC3)c2n1 | –
1.5 µM·h | 3.5 µM | 2.6 h | 55 mL/min/kg | CCC[C@H](C)Nc1ncc2c(-c3ccnc(N4CCNCC4)c3)cn([C@H]3CC[C@H](O)CC3)c2n1 | –
– | – | – | – | CCCCNc1ncc2c(-c3ccc(CN4CCN(C)CC4)cc3)cn([C@H]3CC[C@H](O)CC3)c2n1 | inhibition [18]: 100%
1.6 µM·h | 6.5 µM | 0.65 h | 50 mL/min/kg | CCC[C@H](C)Nc1ncc2c(-c3ccc(S(=O)(=O)N4CCN(C)CC4)cc3F)cn([C@H]3CC[C@H](O)CC3)c2n1 | –

SMILES | AUC(0-t) [1] | Cmax [2] | half-life [3] | clearance [4] | also measured
CCC[C@H](C)Nc1ncc2c(-c3ccc(CN4C5CCC4CC5)cc3)cn([C@H]3CC[C@H](O)CC3)c2n1 | 0.28 µM·h | 0.1 µM | 1.8 h | 302 mL/min/kg | –
CCC[C@H](C)Nc1ncc2c(-c3ccc(CN4CCOCC4)cc3)cn([C@H]3CC[C@H](O)CC3)c2n1 | 2.2 µM·h | 8.6 µM | 1.4 h | 41 mL/min/kg | –
